HNF4A DNA FP: change in binding of human HNF4 alpha to DNA; AID 1224865; 0.3% of 360,000 active; HNF4a-FITC DNA binding, fluorescence polarization, 1 h; P41235; activity change, % at 10 µM; in the data active = activity change above about 30%, passing the limit was not always enough
CSN deneddyl inh: CSN deneddylation inhibition; 0.38% of 360,000 active; inhibition, % at 12.5 µM; Q92905; Purified CSN, SCF-Nedd8-OG deneddylation, fluorescence polarization;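 active = pattern-corrected inhibition above about 35%, with an unprinted fluorescence ratio check between 0.5 and 1.5, limit read from the data, passing the limit was not always enough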;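 also: 0% = enzyme with substrate and 100% = substrate without enzyme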
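Assay system: HEK293T-derived human Csn5 enzyme; quantity: 0.24 nM enzyme; medium: Tris/NaCl/DTT buffer, pH 7.5; also added: substrate SCFSkp2-Nedd8OG, 10 nM; doses: 12.5 µM compound; schedule: 90 min reaction at room temperature; signal: FP; read-out: % inhibition of substrate cleavage by Csn5; benchmarks: substrate-only high control, full reaction low control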
IDE cell activ: boosts human insulin-degrading enzyme activity in HEK cells; P14735; FAbeta-B cleavage, fluorescence polarization; 0% vehicle, 100% cell-free pure enzyme wells; activation, % at 5.96 µM; 0.073% of 340,000 active; AID 493087;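 active = activation above the mean of all tested compounds plus 3 SD, set per screening campaign, cut at about 17% in these data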
TPT1 inhibitor: C. albicans TPT1 enzyme inhibition | recombinant caTPT1, FP RNA substrate dephosphorylation | inhibition, % at 5 µM | 0.81% of 300,000 active;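 active = inhibition above the mean of all tested compounds plus 3 SD, set per screening campaign, cut at about 24% in these data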;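 also: plate controls were DMSO alone for no effect and ferristatin control at 100 nM for full effect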
IDE cell inh: inhibits human insulin-degrading enzyme in HEK cells | FAbetaB cleavage, fluorescence polarization | inhibition, % at 5.59 µM | 0.41% of 320,000 active;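 active = percent inhibition above the average of all tested compounds plus 3 SD, set per screening campaign, cut at about 16% in these data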;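 also: IDE supplied by intact live HEK cells; FP after avidin binding of uncleaved biotin substrate so inhibition keeps polarization high; 0% = DMSO wells and 100% = 60 µM reference IDE inhibitor Ii1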
Rpn11 block: blocks the human proteasome subunit Rpn11; human 26S proteasome, Ub4-pepOG fluorescence polarization; 20S core pre-blocked with epoxomicin; AID 588493; 0.59% of 360,000 active; inhibition, % at 20 µM; O00487;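 active = inhibition at 20 µM, scaled to each plate's controls, above about 33%, limit read from the data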
caTPT1 confirm: TPT1 (C. albicans) inhibition, confirmation; shares compounds with TPT1 inhibitor; recombinant caTPT1, fluorescence polarization, RNase T1 coupled; inhibition, % at 5 µM; 74% of 2,400 active;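 active = inhibition above the primary screen limit, the mean inhibition of all tested compounds plus 3 SD, cut at about 25% in these data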
RNase T1 inh: blocks Aspergillus oryzae RNase T1, a TPT1 counter-screen; shares compounds with TPT1 inhibitor; RNase T1 cleavage, fluorescence polarization, 1536-well; inhibition, % at 5 µM; 83% of 2,400 active; AID 2153;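 active = inhibition above the solvent-only control well mean plus 3 SD, limit set per screening run, cut at about 23% in these data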;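 also: plate controls were DMSO wells with enzyme for no effect and wells without RNase T1 for full effect; inhibitors block cleavage so intact labeled substrate keeps polarization high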
Target sequence (P00651 whole entry, looked up): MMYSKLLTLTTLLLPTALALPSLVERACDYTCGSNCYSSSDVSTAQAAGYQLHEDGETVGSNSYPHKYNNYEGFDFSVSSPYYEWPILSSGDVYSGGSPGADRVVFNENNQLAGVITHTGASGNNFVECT
IDE inh confirm: confirmation of human insulin-degrading enzyme inhibitors in cells. shares compounds with IDE cell inh. HEK cells, FAbetaB cleavage, fluorescence polarization. inhibition, % at 5.59 µM. 51% of 1,200 active. AID 435028;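 active = mean inhibition across triplicate wells above the cutoff set by the earlier primary insulin-degrading enzyme screen, cut at about 16% in these data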;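 also: 0% = DMSO wells and 100% = 60 µM reference IDE inhibitor Ii1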
HEK293 tox: counter-screen for IDE inhibitors: cytotoxicity in HEK cells | inhibition, % at 5.59 µM | HEK293 cytotoxicity, ATP luminescence | shares compounds with IDE cell inh | 28% of 1,200 active; in the data active = inhibition above about 22%;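 also: 0% = vehicle wells and 100% = reference cytotoxic drug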
Rpn11 confirm: Rpn11 inhibition confirmation, single concentration; 29% of 1,900 active; shares compounds with Rpn11 block; purified human 26S proteasome, Ub4-pepOG fluorescence polarization; proteasome pretreated with epoxomicin; inhibition, % at 20 µM
MMP-2 inh: blocks human MMP-2, flagging nonselective RPN11 hits; shares compounds with Rpn11 block; recombinant MMP-2, FRET peptide cleavage fluorescence; inhibition, % at 20 µM; 4% of 1,900 active; AID 602330;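 also: human MMP-2 activated beforehand with APMA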
Thrombin inh: counter-screen for RPN11 inhibitors: inhibition of bovine thrombin; shares compounds with Rpn11 block; bovine thrombin cleavage of Ub4-pepOG, fluorescence polarization; inhibition, % at 20 µM; AID 602333; 13% of 1,900 active;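 active = mean inhibition at least 40% at 20 µM, or signal 3 deviations below plate average, so some actives read negative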;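 also: plate controls were thrombin with DMSO for no effect and buffer wells lacking thrombin for full effect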
Target sequence (P00735 whole entry, looked up): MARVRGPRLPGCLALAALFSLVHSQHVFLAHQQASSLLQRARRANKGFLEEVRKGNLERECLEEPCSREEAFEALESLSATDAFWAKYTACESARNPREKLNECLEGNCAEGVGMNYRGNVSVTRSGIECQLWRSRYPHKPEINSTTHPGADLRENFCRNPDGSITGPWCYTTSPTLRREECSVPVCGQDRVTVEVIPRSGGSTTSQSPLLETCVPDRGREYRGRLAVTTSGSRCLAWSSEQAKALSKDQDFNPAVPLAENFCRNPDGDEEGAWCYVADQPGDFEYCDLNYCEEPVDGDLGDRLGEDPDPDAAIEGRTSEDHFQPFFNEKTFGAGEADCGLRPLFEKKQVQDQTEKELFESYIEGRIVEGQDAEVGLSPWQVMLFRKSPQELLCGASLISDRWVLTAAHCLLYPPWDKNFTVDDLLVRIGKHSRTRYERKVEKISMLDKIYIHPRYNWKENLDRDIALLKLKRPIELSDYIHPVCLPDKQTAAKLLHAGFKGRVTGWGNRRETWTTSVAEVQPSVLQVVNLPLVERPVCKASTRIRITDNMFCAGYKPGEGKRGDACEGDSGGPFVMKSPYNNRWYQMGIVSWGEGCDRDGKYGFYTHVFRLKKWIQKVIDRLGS
HNF4a DNA conf: change in binding of human HNF4 alpha to DNA, retest; shares compounds with HNF4A DNA FP; HNF4A-FITC DNA binding, fluorescence polarization, 1 h; activity change, % at 12.5 µM; 99% of 210 active; AID 1224897; call rule not given here
An asterisk follows results filed as active; nt = no result given; + = active, no number. This is a sample that favours compounds with a hit; in the whole collection about 1.7% have one here. Rule as the data show it, unless noted: active = inhibition above about 40%; inactive = the rest.

SMILES	HNF4A DNA FP	CSN deneddyl inh	IDE cell activ	TPT1 inhibitor	IDE cell inh	Rpn11 block	Rpn11 confirm	MMP-2 inh	Thrombin inh	others
O=C1NCN(c2ccccc2)C12CCN(C(c1ccccc1)c1nnnn1C1CCCC1)CC2 (stereo unspecified)	-3	0	nt	nt	nt	0	nt	nt	nt
O=c1[nH]c(=S)[nH]c(O)c1N=Nc1ccc2c(c1)OCO2	42*	13	-9	10	8	46*	17	32	11	HNF4a DNA conf=46*
COc1ccc2c3c([nH]c2c1)C(C)NCC3 (stereo unspecified)	42*	31	2	27*	4	78*	58*	-8	48*	caTPT1 confirm=2;RNase T1 inh=6;HNF4a DNA conf=55*
COc1ccc(CN2C(=O)NC(=O)/C(=C/c3cc(OC)c(OC)c(OC)c3)C2=O)cc1	-2	5	-1	20	2	6	nt	nt	nt
CN(C(=O)CN1CC=C(c2ccccc2)CC1)c1c(N)n(Cc2ccccc2)c(=O)[nH]c1=O	0	-9	2	3	-2	5	nt	nt	nt
COc1ccc(N2C(=O)/C(=C/c3ccc(OC)c(OC)c3)C(=O)NC2=S)cc1	-32	-3	0	nt	nt	53*	2	8	7
COc1ccc2nc3c(C)n(C)ccc-3c2c1	-1	1	2	nt	nt	-27	nt	nt	nt
COC12CCC3(CC1C(C)(O)C(C)(C)C)[C@H]1Cc4ccc(O)c5c4[C@@]3(CCN1CC1CC1)C2O5 (stereo partly specified)	1	-3	0	nt	2	7	nt	nt	nt
CCOC(=O)[C@@H]1[C@H]2COc3ccc(Br)cc3[C@H]2N2C(=O)N(c3cccc(C)c3)C(=O)[C@]12C	6	-2	6	nt	-1	-4	nt	nt	nt
COc1ccccc1-n1c(/C=C/c2ccc(O)cc2)nc2ccccc2c1=O	7	12	-81	7	90*	28	nt	nt	nt	IDE inh confirm=128*;HEK293 tox=13
Cn1cccc1/C=C1/C(=O)NC(=S)N(Cc2ccc(F)cc2)C1=O	-26	8	0	18	-5	12	nt	nt	nt
COc1ccc(/C=C/C(=O)c2c(O)n(CCC3=CCCCC3)c(=O)[nH]c2=O)cc1OC	0	33	-5	9	-1	44*	+	-62	+
O=c1[nH]c2ccccc2n1C1CCN(Cc2ccc(-c3[nH]c4cc5ncnc5cc4nc3-c3ccccc3)cc2)CC1	-7	-3	nt	nt	nt	nt	nt	nt	nt
O=c1[nH]c2ccccc2n1C1CCN(C(c2cc3ccccc3o2)c2nnnn2Cc2ccccc2)CC1 (stereo unspecified)	5	2	nt	nt	nt	8	nt	nt	nt
O=C1NC(=S)N(c2ccccc2F)C(=O)/C1=C\c1cccs1	-2	7	-7	9	4	5	nt	nt	nt
Cc1cccc(N2C(=O)/C(=C/c3ccc(N4CCN(C)CC4)o3)C(=O)NC2=S)c1C	84*	123	-26	83*	9	nt	nt	nt	nt	caTPT1 confirm=121*;RNase T1 inh=121*
O=c1[nH]c(CN2CC=C(c3ccccc3)CC2)nc2cc(C(F)(F)F)ccc12	22	14	-4	19	0	47*	9	1	-8
O=c1cc(C(F)(F)F)c2cc3c4c(c2o1)CCCN4CCC3	-73	-22	-94	-44	128*	-123	nt	nt	nt	IDE inh confirm=26*;HEK293 tox=19
CCCCCN1C(=O)c2cc(OC)ccc2[C@@]2(C(=O)OCC)Cc3cc(Cl)ccc3[C@@H]12	2	-1	nt	nt	nt	nt	nt	nt	nt
COc1ccc(-n2c(O)c(/C=C3\C=Nc4ccc(Br)cc43)c(=O)[nH]c2=O)cc1	0	16	-7	33*	7	65*	-19	-37	-65	caTPT1 confirm=26*;RNase T1 inh=32*
CCOc1ccc(N2C(=O)/C(=C/c3ccco3)C(=O)NC2=S)cc1	-69	104	2	47*	2	nt	nt	nt	nt	caTPT1 confirm=16;RNase T1 inh=20
O=C1NC(=O)N(Cc2ccccc2Cl)C(=O)/C1=C/N1CCOCC1	37*	30	1	40*	-1	nt	nt	nt	nt	caTPT1 confirm=47*;RNase T1 inh=60*;HNF4a DNA conf=54*
O=c1[nH]c(=S)[nH]c(O)c1N=Nc1ccc2c(c1)OCCO2	48*	34	-5	25*	2	77*	29	-6	45*	caTPT1 confirm=35*;RNase T1 inh=48*
O=c1[nH]c(CN2CC=C(c3ccccc3)CC2)nc2scc(-c3ccccc3)c12	21	6	6	54*	0	50*	58*	-20	16	caTPT1 confirm=32*;RNase T1 inh=45*
O=P1(c2ccccc2)CC=CC1	3	-1	nt	nt	nt	10	nt	nt	nt
SMILES	HNF4A DNA FP	CSN deneddyl inh	IDE cell activ	TPT1 inhibitor	IDE cell inh	Rpn11 block	Rpn11 confirm	MMP-2 inh	Thrombin inh	others
O=[N+]([O-])c1ccc(NCc2ccccc2)c2nonc12	nt	nt	nt	-83	34*	nt	nt	nt	nt	IDE inh confirm=26*;HEK293 tox=16
O=c1c2ccccc2nc(/C=C/c2ccc(O)c(O)c2)n1-c1ccccc1	16	22	-128	46*	170*	nt	nt	nt	nt	caTPT1 confirm=49*;RNase T1 inh=57*;IDE inh confirm=102*;HEK293 tox=21
CN1C(=O)/C(=C\c2ccc(Br)s2)C(=O)NC1=S	1	11	-10	25*	3	55*	-2	-1	6	caTPT1 confirm=15;RNase T1 inh=27*
COc1ccc(C(c2nnnn2C(C)(C)C)N2CCC3(CC2)C(=O)NCN3c2ccccc2)cc1 (stereo unspecified)	1	0	nt	nt	nt	2	nt	nt	nt
CC(N)C(=O)OC(C)(C)Cc1ccc(Cl)cc1 (stereo unspecified)	-1	-11	9	-5	0	-2	nt	nt	nt
O=c1c2ccccc2nc(/C=C/c2ccccc2)n1-c1ccc(O)cc1	4	3	3	-5	7	-7	nt	nt	nt
O=C1NC(=O)N(c2cccc(Br)c2)C(=O)/C1=C/c1ccsc1	1	13	1	91*	22*	29	nt	nt	nt	caTPT1 confirm=70*;RNase T1 inh=72*;IDE inh confirm=6;HEK293 tox=5
CCCCn1c(=O)c(C=Nc2cc([N+](=O)[O-])ccc2OC)c(O)n(CCCCl)c1=O	8	5	-2	74*	2	14	nt	nt	nt	caTPT1 confirm=53*;RNase T1 inh=67*

Screening results as filed in PubChem BioAssay.
